This passage reports IC50 and inhibition results from ChEMBL document CHEMBL1759867, “Evaluation of dihydropyrimidin-(2H)-one analogues and rhodanine derivatives as tyrosinase inhibitors” (Bioorg Med Chem Lett, 2011).

The source made the active and inactive calls. The calls are words filed in the database; no cut-off is given here.

Usually IC50 stands for the concentration at which inhibition is half-maximal.

In one test the target is T1, Tyrosinase (Agaricus bisporus, UniProt O42713).
T1 sequence (O42713 whole entry): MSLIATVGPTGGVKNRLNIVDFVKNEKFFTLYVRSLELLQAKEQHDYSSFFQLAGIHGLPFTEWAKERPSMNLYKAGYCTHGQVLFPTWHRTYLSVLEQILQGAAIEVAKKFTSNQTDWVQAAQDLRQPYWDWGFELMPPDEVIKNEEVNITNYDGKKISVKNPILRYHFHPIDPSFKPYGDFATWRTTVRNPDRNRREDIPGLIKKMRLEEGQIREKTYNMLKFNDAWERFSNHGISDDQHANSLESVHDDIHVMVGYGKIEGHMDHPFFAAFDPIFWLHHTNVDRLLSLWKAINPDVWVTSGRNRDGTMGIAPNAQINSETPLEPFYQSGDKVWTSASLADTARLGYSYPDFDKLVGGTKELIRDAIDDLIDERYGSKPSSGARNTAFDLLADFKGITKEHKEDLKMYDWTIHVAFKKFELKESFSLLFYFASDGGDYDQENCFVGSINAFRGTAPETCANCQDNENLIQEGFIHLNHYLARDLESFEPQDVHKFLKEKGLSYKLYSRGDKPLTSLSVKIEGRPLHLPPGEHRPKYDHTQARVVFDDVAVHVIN
Description: Inhibition of diphenolase activity of mushroom tyrosinase preincubated with compound for 10 mins before addition of L-DOPA as substrate by spectrophotometric analysis. Summed up: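 Diphenolase activity of mushroom tyrosinase was measured with L-DOPA as substrate at 25 °C. IC50 was taken from logarithmic concentration–inhibition curves of at least eight points, as the mean of three experiments.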
Consider `O=C1NC(=S)S/C1=C\c1ccc(OCCO)cc1`, for which the half-maximal inhibitory concentration (IC50) is 0.56 mM.
The same measure, in the same setting: next, `CC(=O)C1=C(C)NC(=S)NC1c1ccccc1O` (configuration not stated): 16.2 mM; `O=C1NC(=S)S/C1=C\c1ccc(O)cc1`: 10.1 mM; `COc1cc(C2NC(=S)NC(C)=C2C(C)=O)ccc1O` (configuration not stated): 20.1 mM.
On the same count and under the same terms, for `CCC1NC(=S)NC(C)=C1C(C)=O` (configuration not stated) the value was 10.7 mM; for `O=C1NC(=S)S/C1=C\c1ccccc1O`, 9.55 mM.
Same read-out and setting: next, `COc1cc(/C=C2\SC(=S)NC2=O)ccc1O`: 11.1 mM; `COc1ccc(C2NC(=S)NC(C)=C2C(C)=O)cc1` (configuration not stated): 25.1 mM; `O=C1NC(=S)S/C1=C\c1ccc(OCCO)c(OCCO)c1`: 5.69 mM.
As to `CC(=O)C1=C(C)NC(=S)NC1c1ccc(O)cc1` (configuration not stated), the IC50 was found to be 12.3 mM.

Another test concerns the target T2, Tyrosinase (Agaricus bisporus) (UniProt O42713).
T2 sequence (whole entry): T1 sequence (O42713 whole entry)
The experiment in a line: Inhibition of diphenolase activity of mushroom tyrosinase at 50 mM preincubated with compound for 10 mins before addition of L-DOPA as substrate by spectrophotometric analysis. A digest of the protocol:
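Mushroom tyrosinase diphenolase activity was measured on L-DOPA at 25 °C. Compounds were scored for activity at a single fixed concentration.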
Turning to `CC(=O)C1=C(C)NC(=O)NC1c1ccccc1` (configuration not stated), the inhibition result is “inactive”.
On the same count and under the same terms, for `CCC1NC(=O)NC(C)=C1C(C)=O` (configuration not stated) the value was “inactive”; for `CCO/N=C(\C)C1=C(C)NC(=O)NC1CC` (configuration not stated), “inactive”.
Regarding `COc1ccc(C2NC(=O)NC(C)=C2C(C)=O)cc1` (configuration not stated), the inhibition result is “inactive”.
For `COc1cc(C2NC(=O)NC(C)=C2C(C)=O)ccc1O` (configuration not stated), the inhibition entry is “inactive”.
On the same count and under the same terms, next, `CC(=O)C1=C(C)NC(=O)NC1c1ccc(O)cc1` (configuration not stated): “inactive”.
For the compound `CC(=O)C1=C(C)NC(=O)NC1c1ccccc1O` (configuration not stated), the inhibition result was “inactive”.
